Inconclusive results are not listed.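 The calls were made as follows, unless noted: active = cell viability at or below a set limit in both duplicate runs, the limit being the all-compound median minus 4 SD (cut at about 23% in these data, passing the limit was not always enough); inconclusive = no clear call, values can overlap the other calls; inactive = the rest.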
Columns and labels:
[1] = S. cerevisiae growth inhibition in permissive medium (OD615), pilot counter-assay for S. cerevisiae lifespan shortening project, permissive growth control (AID 705;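 active = growth inhibition above 25% in both replicates, a cutoff set 3 SD above the mean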); details: OD615, 24 h, at 10 µM, hits give high values
How it was run: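 Material: engineered DeaD yeast; compound dosing: one dose 10 µM, DMSO 0.25% final; measure: yeast growth inhibition indicated by reduced 24 h OD615; detection: OD615 turbidity read; incubation: cells pre-grown 4 h, then 24 h compound exposure, 30 °C humidified; medium: permissive synthetic complete medium with raffinose and galactose carbon sources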

[2] = S. cerevisiae growth inhibition in restrictive medium, OD615, pilot screen, restrictive growth control, yeast lifespan reduction project (AID 706;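 active = growth inhibition above a set limit, 3 SD over mean compound inhibition, in both replicates, cut at about 43% in these data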;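 also: modified DeaD lifespan yeast strain shifted to restrictive glucose medium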); details: OD615, 48 h, at 10 µM, hits give high values
How it was run: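 material = engineered S. cerevisiae DeaD strain | medium = glucose-based CSMM-D restrictive medium | times = 4 h pre-incubation, 48 h exposure at 30 °C | technique = OD615 absorbance reading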

[3] = doxorubicin toxicity protection in MRP-1 cells – H69AR cells, CellTiter-Glo, duplicate, MRP-1 activator project, pilot screen (AID 807;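 active = viability increase at or above a cutoff of the median across tested compounds plus 3 SD, cut at about 8.5% in these data, passing the limit was not always enough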;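 also: compound pretreatment 18-22 h then 72 h combined with doxorubicin; 0% = doxorubicin alone and 100% = vehicle without doxorubicin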); details: H69AR viability with doxorubicin, CellTiter-Glo luminescence; at 10 µM; hits give high values
[4] = viability of HCT116 without oncogenic beta-catenin – human colon tumor cells, pilot screen (AID 823); details: HCT116 beta-catenin knockout viability, CellTiter-Glo, 60 h; at 10 µM; hits give low values;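 also: 0% = wells killed by 20 µM Hyamine and 100% = untreated DMSO cell wells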
[5] = viability of PTEN-null HCT116 cells – cell-based, HCT116 clonal line, CellTiter-Glo, pilot screen (AID 824;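 active = viability at or below 27.92% in each of two runs, the all-compound median minus 4 SD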;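 also: 0% = 20 µM Hyamine control and 100% = vehicle cell control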); details: HCT116 PTEN-deleted viability, 60 h, at 10 µM, hits give low values
[6] = RAM pathway blockade in budding yeast – dse1pr::URA3 reporter, 5-FOA selection, pilot screen (AID 869;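 active = inhibition over a set limit, the all-compound mean plus 3 SD, in both replicate runs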;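 also: 0% = DMSO wells with no growth and 100% = 10 µM 1-NA-PP1 with full growth; RAM network block rescues cells from 5-FOA so hits raise OD615 growth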); details: S. cerevisiae dse1pr::URA3 5-FOA growth, OD615, 2 d; at 10 µM; hits give high values; strain carries analog-sensitive mutant Cbk1 kinase
[7] = RAM signaling pathway blockade in yeast – S. cerevisiae, Pdr1DBD-CYC8 efflux-inhibited sensitized strain, primary screen (AID 1298;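 active = RAM network inhibition above 8.4% in each of two replicates, 3 SD over the compound average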;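 also: 0% = DMSO untreated cells without growth and 100% = 10 µM 1-NA-PP1 full growth; higher means more yeast growth rescued from 5-FOA killing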); details: S. cerevisiae cbk1-as DSE1-URA3 strain, 5-FOA growth OD615, 2 d; at 50 µM; hits give high values

CCN1CCN(c2cc(=O)n(C3CCCCC3)c(=O)[nH]2)CC1
inactive: growth inhibition [1] -13.3% | growth inhibition [2] -10.1% | viability increase [3] 0.11% | viability [4] 104% | viability [5] 102% | inhibition [6] 1.2% | RAM network inhibition [7] 2.53%

O=C(NCc1ccc(Cl)cc1)C1CCCN(S(=O)(=O)c2cnc[nH]2)C1 (configuration not stated)
inactive: growth inhibition [1] 1.47% | growth inhibition [2] -8.94% | viability increase [3] 1.36% | viability [4] 106% | viability [5] 92.4% | inhibition [6] 2.04% | RAM network inhibition [7] 1.09%

COc1ccccc1CNC(=O)c1cnc2ccccn2c1=O
inactive: growth inhibition [1] -6.47% | growth inhibition [2] 8.2% | viability increase [3] -0.15% | viability [4] 97.8% | viability [5] 90.5% | inhibition [6] 0.36% | RAM network inhibition [7] 2.45%

O=C(Nc1ccccc1)N1CCN(Cc2ccc3c(c2)OCO3)CC1
inactive: growth inhibition [1] 5.22% | growth inhibition [2] -15.8% | viability increase [3] -1.15% | viability [4] 101% | viability [5] 96.8% | inhibition [6] 1.25% | RAM network inhibition [7] 2.76%

[O-]/[N+](=C\c1ccc(OC(F)F)cc1)c1ccccc1
inactive: growth inhibition [1] -1.07% | growth inhibition [2] 2.88% | viability increase [3] -5.13% | viability [4] 88.1% | viability [5] 93.7% | inhibition [6] 1.19% | RAM network inhibition [7] 1.08%

Cc1onc(-c2ccccc2Cl)c1C(=O)Nc1nnc(C(C)C)s1
inactive: growth inhibition [1] 1.52% | growth inhibition [2] 4.5% | viability increase [3] -1.44% | viability [4] 93.4% | viability [5] 95.7% | inhibition [6] -0.23% | RAM network inhibition [7] 4.37%

COc1cccc(CNC(=O)c2cc3ccccn3n2)c1
inactive: growth inhibition [1] -1.27% | growth inhibition [2] -6.35% | viability increase [3] -2.27% | viability [4] 106% | viability [5] 96.8% | inhibition [6] 1.33% | RAM network inhibition [7] -0.11%

CC(=O)Nc1ccc(S(=O)(=O)N2CCN(CCC#N)CC2)cc1
inactive: growth inhibition [1] -4.55% | growth inhibition [2] 6.44% | viability increase [3] 0.85% | viability [4] 111% | viability [5] 97.1% | inhibition [6] 1.86% | RAM network inhibition [7] 0.19%

COc1ccccc1CNC(=O)COC(=O)c1ccc(NC(N)=O)cc1
inactive: growth inhibition [1] -12.7% | growth inhibition [2] -13.7% | viability increase [3] -0.98% | viability [4] 96.5% | viability [5] 97.9% | inhibition [6] 0.56% | RAM network inhibition [7] 5.2%

O=C(c1cc2ccccn2n1)N1CCN(Cc2ccccc2)CC1
inactive: growth inhibition [1] 1.21% | growth inhibition [2] 7.58% | viability increase [3] -0.74% | viability [4] 104% | viability [5] 87.7% | inhibition [6] 0.99% | RAM network inhibition [7] 2.76%

Cn1c(=O)oc2cc(S(=O)(=O)N3CCCC(C(=O)NCc4cccs4)C3)ccc21 (configuration not stated)
inactive: growth inhibition [1] 2.14% | growth inhibition [2] 2.64% | viability increase [3] -1.73% | viability [4] 100% | viability [5] 93.4% | inhibition [6] 2.51% | RAM network inhibition [7] 6.45%

O=C(NC1CCCC1)C1c2ccccc2C(=O)N1CCCN1CCOCC1 (configuration not stated)
inactive: growth inhibition [1] -2.13% | growth inhibition [2] -1.37% | viability increase [3] -1.72% | viability [4] 97.2% | viability [5] 98.4% | inhibition [6] 1.2% | RAM network inhibition [7] 1.51%

O=C(CN1CCN(Cc2ccc(F)cc2)C1=O)NCc1cccs1
inactive: growth inhibition [1] -6.23% | growth inhibition [2] -1.7% | viability increase [3] 1.33% | viability [4] 99.5% | viability [5] 94.1% | inhibition [6] 0.97% | RAM network inhibition [7] 2.12%

COc1ccc(-n2c(Cc3cccn3C)nnc2SCC(=O)Nc2ccccc2C)cc1
inactive: growth inhibition [1] -11.6% | growth inhibition [2] 11.1% | viability increase [3] -2.39% | viability [4] 86% | viability [5] 81.7% | inhibition [6] 1.33% | RAM network inhibition [7] 7.38%

O=c1nc2n(c3sc4c(c13)CCC4)Cc1ccccc1-2
inactive: growth inhibition [1] -15.5% | growth inhibition [2] -9.3% | viability increase [3] -2.14% | viability [4] 94.2% | viability [5] 100% | inhibition [6] 1.48% | RAM network inhibition [7] 1.43%

Cn1c(=O)c2c(nc(SCCNS(=O)(=O)c3ccccc3)n2C)n(C)c1=O
inactive: growth inhibition [1] -20.6% | growth inhibition [2] -16.3% | viability increase [3] -3.87% | viability [4] 101% | viability [5] 99% | inhibition [6] 1.46% | RAM network inhibition [7] 7.66%

O=C(Nc1nc2c(s1)COc1ccccc1-2)c1cccs1
inactive: growth inhibition [1] 0.91% | growth inhibition [2] -0.5% | viability increase [3] -4.13% | viability [4] 72.2% | viability [5] 71% | inhibition [6] 1.43% | RAM network inhibition [7] 3.54%

O=C(Nc1ccncc1)c1ccccc1F
inactive: growth inhibition [1] -0.355% | growth inhibition [2] 0.36% | viability increase [3] -3.04% | viability [4] 94.3% | viability [5] 98% | inhibition [6] 1.06% | RAM network inhibition [7] 0.96%

CCc1ccc(C2CC(c3cccc(Cl)c3)n3nc(N)nc3N2)cc1 (configuration not stated)
inactive: growth inhibition [1] -3.09% | growth inhibition [2] 10.4% | viability increase [3] -3.92% | viability [4] 71.5% | viability [5] 65.6% | inhibition [6] 2.25% | RAM network inhibition [7] 9.11%

O=C(Nc1ccc(F)cc1)C1CCC(N2C(=O)c3ccccc3C2=O)CC1 (configuration not stated)
inactive: growth inhibition [1] -11.6% | growth inhibition [2] -20.7% | viability increase [3] -7.05% | viability [4] 86.3% | viability [5] 96.1% | inhibition [6] 1.48% | RAM network inhibition [7] 12.4%

Cn1c(C(=O)N2CCN(c3ccc(F)cc3)CC2)cc2c(=O)n(C)c3ccccc3c21
inactive: growth inhibition [1] -6.62% | growth inhibition [2] -10.8% | viability increase [3] -2.2% | viability [4] 95.1% | viability [5] 85% | inhibition [6] 1.64% | RAM network inhibition [7] 1.39%

COc1ccc(OC)c(-c2nc(C(N)=O)c3[nH]c(=O)n(-c4ccc(F)cc4)c3n2)c1
inactive: growth inhibition [1] -0.485% | growth inhibition [2] -10.4% | viability increase [3] -2.73% | viability [4] 95.4% | viability [5] 103% | inhibition [6] 2.46% | RAM network inhibition [7] 0.16%

CC(=O)c1c(C)cc(C)c(CSc2nc(C)cc(=O)[nH]2)c1C
inactive: growth inhibition [1] 2.49% | growth inhibition [2] 19.8% | viability increase [3] 0.08% | viability [4] 83% | viability [5] 74.2% | inhibition [6] 0.245% | RAM network inhibition [7] 2.49%

c1csc(CCNc2ncnc3sc4c(c23)CCC4)c1
inactive: growth inhibition [1] -5.19% | growth inhibition [2] 13.9% | viability increase [3] -5.93% | viability [4] 39.9% | viability [5] 50.1% | inhibition [6] 0.385% | RAM network inhibition [7] -0.9%

CC1CN(Cc2nc3c(c(=O)n(C)c(=O)n3C)n2Cc2ccccc2)CC(C)O1 (configuration not stated)
inactive: growth inhibition [1] -2.62% | growth inhibition [2] 3.58% | viability increase [3] -0.81% | viability [4] 106% | viability [5] 100% | inhibition [6] 0.15% | RAM network inhibition [7] 2.1%

N#Cc1nc(-c2ccc(F)cc2)oc1NCc1ccccc1
inactive: growth inhibition [1] -11.9% | growth inhibition [2] 2.85% | viability increase [3] 0.89% | viability [4] 105% | viability [5] 95.7% | inhibition [6] 1.36% | RAM network inhibition [7] 1.07%

CCOc1ccc(N(CC(=O)Nc2ccccc2)S(C)(=O)=O)cc1
inactive: growth inhibition [1] 0.69% | growth inhibition [2] -1.96% | viability increase [3] -1.68% | viability [4] 102% | viability [5] 97.4% | inhibition [6] -0.325% | RAM network inhibition [7] 4.68%

COC(=O)Nc1c(C(=O)OC)cc(OC)c(OC)c1OC
inactive: growth inhibition [1] -3.62% | growth inhibition [2] -6.57% | viability increase [3] -2.87% | viability [4] 94.7% | viability [5] 97.4% | inhibition [6] -0.495% | RAM network inhibition [7] 4.86%

COc1ccc(C(=O)CCC(=O)O)cc1
inactive: growth inhibition [1] -6.25% | growth inhibition [2] 0.095% | viability increase [3] -0.14% | viability [4] 98.1% | viability [5] 96.7% | inhibition [6] 2.16% | RAM network inhibition [7] -2.03%

Cn1c(=O)[nH]c(=O)c2c1nc(N1CCCCC1)n2CCSc1nc2ccccc2o1
inactive: growth inhibition [1] -4.52% | growth inhibition [2] -1.63% | viability increase [3] -3.7% | viability [4] 90.7% | viability [5] 92.4% | inhibition [6] 1.11% | RAM network inhibition [7] 1.87%

Cc1nc2nc[nH]c2cc1Br
inactive: growth inhibition [1] 5.74% | growth inhibition [2] 6.22% | viability increase [3] -2.75% | viability [4] 97.8% | viability [5] 100% | inhibition [6] 0.705% | RAM network inhibition [7] -0.41%

CCCOc1ccc(N2C(=O)CC(N3CCC(O)(c4cccc(C(F)(F)F)c4)CC3)C2=O)cc1 (configuration not stated)
inactive: growth inhibition [1] 1.01% | growth inhibition [2] -0.55% | viability increase [3] 2.49% | viability [4] 101% | viability [5] 103% | inhibition [6] 2.71% | RAM network inhibition [7] 5.62%

NC(=O)CSc1ncnc2c1oc1ccccc12
inactive: growth inhibition [1] -17.7% | growth inhibition [2] -9.65% | viability increase [3] -2.08% | viability [4] 99.5% | viability [5] 91.6% | inhibition [6] 0.41% | RAM network inhibition [7] 0.74%

O=C(Nc1nnc(-c2ccccc2)s1)c1ccc(Cl)c(S(=O)(=O)N2CCOCC2)c1
inactive: growth inhibition [1] -16.8% | growth inhibition [2] -5.79% | viability increase [3] -1.65% | viability [4] 100% | viability [5] 96.2% | inhibition [6] 2.61% | RAM network inhibition [7] 1.72%

CC1(C)CC(=O)C2=C(C1)OC(N)=C(C#N)C2c1ccc(OC(=O)N2CCOCC2)cc1 (configuration not stated)
inactive: growth inhibition [1] -8.71% | growth inhibition [2] -10.3% | viability increase [3] -1.1% | viability [4] 100% | viability [5] 105% | inhibition [6] 1.12% | RAM network inhibition [7] 0.1%

COC(=O)C1C(=O)c2c([nH]c(C(=O)OC3CCCCCC3)c2C)CC1C (configuration not stated)
inactive: growth inhibition [1] 1.09% | growth inhibition [2] 2.59% | viability increase [3] -2.6% | viability [4] 102% | viability [5] 91.1% | inhibition [6] 1.3% | RAM network inhibition [7] 3.01%
